In BindingDB's records for doi:10.1128/AAC.00669-08 (Tibotec, 2008):

Legend:
[1] = molecular target: T1, DNA polymerase subunit gamma-1 (Homo sapiens, UniProt P54098); assay: Inhibition of human DNA polymerase gamma
T1 sequence (P54098 whole entry): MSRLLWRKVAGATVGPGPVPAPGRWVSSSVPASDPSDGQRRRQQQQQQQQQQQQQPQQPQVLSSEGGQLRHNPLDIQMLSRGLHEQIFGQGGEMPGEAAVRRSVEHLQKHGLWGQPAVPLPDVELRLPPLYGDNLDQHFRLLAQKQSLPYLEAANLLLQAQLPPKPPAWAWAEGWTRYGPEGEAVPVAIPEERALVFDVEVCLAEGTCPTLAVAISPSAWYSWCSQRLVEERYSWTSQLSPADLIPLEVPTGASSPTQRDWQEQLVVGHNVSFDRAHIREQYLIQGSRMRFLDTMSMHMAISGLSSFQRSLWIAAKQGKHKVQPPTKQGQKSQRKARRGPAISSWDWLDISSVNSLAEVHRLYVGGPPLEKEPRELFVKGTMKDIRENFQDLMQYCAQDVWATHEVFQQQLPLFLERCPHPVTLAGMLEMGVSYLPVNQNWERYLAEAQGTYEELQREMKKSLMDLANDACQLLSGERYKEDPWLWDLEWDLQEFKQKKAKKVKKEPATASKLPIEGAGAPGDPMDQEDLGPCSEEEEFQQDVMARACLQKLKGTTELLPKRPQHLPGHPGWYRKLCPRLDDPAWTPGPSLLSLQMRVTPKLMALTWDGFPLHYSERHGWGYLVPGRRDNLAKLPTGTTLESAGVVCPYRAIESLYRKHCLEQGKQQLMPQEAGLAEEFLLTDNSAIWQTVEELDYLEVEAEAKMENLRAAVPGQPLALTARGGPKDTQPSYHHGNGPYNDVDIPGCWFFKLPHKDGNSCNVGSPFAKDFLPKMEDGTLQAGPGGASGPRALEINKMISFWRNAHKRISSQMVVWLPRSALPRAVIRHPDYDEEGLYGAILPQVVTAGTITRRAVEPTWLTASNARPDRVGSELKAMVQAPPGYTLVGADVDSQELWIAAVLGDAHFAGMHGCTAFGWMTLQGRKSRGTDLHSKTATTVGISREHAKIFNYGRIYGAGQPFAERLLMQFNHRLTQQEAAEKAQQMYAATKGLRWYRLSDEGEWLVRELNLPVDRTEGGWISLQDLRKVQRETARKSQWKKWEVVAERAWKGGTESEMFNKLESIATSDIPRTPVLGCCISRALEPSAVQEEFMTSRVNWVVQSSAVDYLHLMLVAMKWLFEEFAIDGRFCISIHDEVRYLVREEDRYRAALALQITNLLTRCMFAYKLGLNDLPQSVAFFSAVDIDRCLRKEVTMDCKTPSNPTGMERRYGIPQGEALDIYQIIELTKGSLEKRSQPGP
Summary of the method: (§1)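 Each enzyme–compound pair was tested in duplicate over 0.8 to 100 μM, with 100 μM as the highest dose. Each run included a no-inhibitor control, a solvent dilution (0.016 to 2% DMSO) and the relevant reference inhibitor. Percent inhibition at 100 μM was recorded for polymerase γ.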

[2] = molecular target: T2, DNA polymerase alpha catalytic subunit (Homo sapiens, UniProt P09884); assay: Inhibition of human DNA polymerase alpha; summary of the method: as §1
T2 sequence (P09884 whole entry): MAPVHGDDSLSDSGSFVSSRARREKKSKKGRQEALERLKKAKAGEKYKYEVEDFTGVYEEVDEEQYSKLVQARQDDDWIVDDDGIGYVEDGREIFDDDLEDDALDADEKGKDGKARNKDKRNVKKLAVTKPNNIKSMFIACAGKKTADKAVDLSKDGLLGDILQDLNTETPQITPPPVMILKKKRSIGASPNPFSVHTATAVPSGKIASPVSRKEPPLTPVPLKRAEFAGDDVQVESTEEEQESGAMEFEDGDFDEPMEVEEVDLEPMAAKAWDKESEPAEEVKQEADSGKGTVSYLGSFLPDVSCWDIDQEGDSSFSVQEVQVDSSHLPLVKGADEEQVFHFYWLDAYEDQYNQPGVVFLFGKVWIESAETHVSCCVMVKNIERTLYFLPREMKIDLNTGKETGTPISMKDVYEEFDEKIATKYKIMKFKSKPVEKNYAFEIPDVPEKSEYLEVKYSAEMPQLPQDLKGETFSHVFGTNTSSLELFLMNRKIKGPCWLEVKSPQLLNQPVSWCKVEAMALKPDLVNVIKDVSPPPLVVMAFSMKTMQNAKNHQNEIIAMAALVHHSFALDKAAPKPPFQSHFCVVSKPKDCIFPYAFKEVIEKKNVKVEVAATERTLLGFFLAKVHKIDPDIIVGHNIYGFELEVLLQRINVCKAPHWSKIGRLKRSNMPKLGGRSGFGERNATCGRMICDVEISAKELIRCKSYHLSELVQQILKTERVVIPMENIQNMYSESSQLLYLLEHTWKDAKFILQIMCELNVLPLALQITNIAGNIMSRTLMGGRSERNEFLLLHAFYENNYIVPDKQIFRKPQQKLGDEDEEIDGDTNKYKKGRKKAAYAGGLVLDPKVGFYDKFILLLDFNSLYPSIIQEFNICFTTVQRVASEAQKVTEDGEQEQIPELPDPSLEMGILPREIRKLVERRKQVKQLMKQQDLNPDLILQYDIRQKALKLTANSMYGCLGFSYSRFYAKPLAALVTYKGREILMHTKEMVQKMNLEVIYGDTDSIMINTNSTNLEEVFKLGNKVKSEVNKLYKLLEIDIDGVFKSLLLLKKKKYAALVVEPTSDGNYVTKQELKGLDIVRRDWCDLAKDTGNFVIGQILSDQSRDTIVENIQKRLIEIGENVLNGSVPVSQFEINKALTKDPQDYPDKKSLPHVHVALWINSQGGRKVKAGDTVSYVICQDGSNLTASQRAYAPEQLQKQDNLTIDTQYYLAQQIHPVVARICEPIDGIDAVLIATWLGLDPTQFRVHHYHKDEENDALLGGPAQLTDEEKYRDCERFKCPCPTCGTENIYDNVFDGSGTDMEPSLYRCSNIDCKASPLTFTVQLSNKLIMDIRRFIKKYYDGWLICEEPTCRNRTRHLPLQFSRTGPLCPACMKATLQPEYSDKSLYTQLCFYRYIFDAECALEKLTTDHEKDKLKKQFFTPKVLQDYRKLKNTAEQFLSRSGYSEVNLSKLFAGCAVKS

[3] = molecular target: DNA polymerase beta (Homo sapiens, UniProt P06746); assay: Inhibition of human DNA polymerase beta; summary of the method: as §1
[4] = molecular target: T3, Translocator protein (Homo sapiens, UniProt P30536); assay: (§2) Inhibition of peripheral benzodiazepine BZD receptor by radioligand binding assay
Summary of the method: (§3)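 Radioligand binding assays for the GABA-A central BZD receptor and the peripheral BZD receptor were run as a single experiment in duplicate.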

[5] = molecular target: T3, Translocator protein; assay: as §2; summary of the method: as §3; remark: listed apart in the source

T3 sequence (P30536 whole entry): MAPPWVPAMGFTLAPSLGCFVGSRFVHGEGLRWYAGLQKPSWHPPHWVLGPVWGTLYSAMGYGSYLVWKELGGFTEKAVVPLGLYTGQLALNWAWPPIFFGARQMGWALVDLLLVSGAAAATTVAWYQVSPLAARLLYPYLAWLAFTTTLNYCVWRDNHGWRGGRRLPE

IC50 [1] [µM] | IC50 [2] [µM] | IC50 [3] [µM] | IC50 [4] [µM] | IC50 [5] [µM] | SMILES
> 100 | > 100 | > 100 | – | – | CC(=O)N1c2ccccc2N=C2CC(C)(C)CC(=O)C2C1c1ccc(Cl)cc1Cl (stereo not drawn) [10-acetyl-11-(2,4-dichlorophenyl)-3,3-dimethyl-2,3,4,5,10,11-hexahydro-1H-dibenzo[b,e][1,4]diazepin-1-one]
> 100 | > 100 | > 100 | – | – | COc1ccc(C2C3C(=O)CC(C)(C)CC3=Nc3ccccc3N2C(C)=O)cc1OCc1ccccc1 (stereo not drawn) [10-acetyl-11-(3-(benzyloxy)-4-methoxyphenyl)-3,3-dimethyl-2,3,4,5,10,11-hexahydro-1H-dibenzo[b,e][1,4]diazepin-1-one]
– | – | – | > 30 | > 30 | CC(=O)N1c2cccc(O)c2N=C2CC(C)(C)CC(=O)C2C1c1ccc(OCc2ccccc2)cc1Cl (stereo not drawn) [10-acetyl-11-(4-(benzyloxy)-2-chlorophenyl)-6-hydroxy-3,3-dimethyl-2,3,4,5,10,11-hexahydro-1H-dibenzo[b,e][1,4]diazepin-1-one]
